Measured values reported in the EternaBench riboswitch data.

System: MS2 coat protein
Test: apparent Kd, MS2 coat protein; higher = weaker binding; RNA-MaP array; FMN 200 µM where present
Procedure, shortened: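 Two titrations, one without ligand and one with constant ligand, were run with SNAP-549-labelled MS2 coat protein from 0.7 or 1.5 nM, doubling to 3 µM. The targets were designs transcribed by stalled E. coli RNA polymerase on Illumina sequencing-chip clusters, in 100 mM Tris-HCl pH 7.5, 80 mM KCl, 4 mM MgCl2, BSA, DTT, yeast tRNA and Tween-20. The apparent Kd is the median of filtered per-cluster binding-curve fits, with green signal normalised to red-channel RNA signal and control-cluster median Fmax.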

[1] = designed as: OFF switch for flavin mononucleotide, no ligand
[2] = ligand present: flavin mononucleotide, designed as: OFF switch for flavin mononucleotide
[3] = designed as: ON switch for flavin mononucleotide, no ligand
[4] = ligand present: flavin mononucleotide, designed as: ON switch for flavin mononucleotide

Sequence	apparent Kd [1] [nM]	apparent Kd [2] [nM]	apparent Kd [3] [nM]	apparent Kd [4] [nM]
GCCUUAUCGGUCAGGAUAUACACCUGUUAGUUGUUGUAGAAGGGACAUGAGGAUCACCCAUGUACAUUACAUUG	23.1	40.1		
GCCUUAUCUGUCAGGAUAUACAAUUUUUUUUUUUUGUAGAAGGGACAUGAGGAUCACCCAUGUACAUUACAUUG	34	57.9		
GCGAGUAAAGCAGGAUAUCUAUUGUCUCGGAAACAUGAGGAUCACCCAUGUAGAGAAGGGCUAAGUCAUACAAUUCGAACUCGC	11.2	10.8		
GCGAUUAAGUAGAAGGUACGAUAUAAAUCAAUGUAAGGAUAUACUGACAUGAGGAUCACCCAUGUUUAAUUUGUUUACUGUCGC			7.42	5.99
GCGAUUUUGUAAGGAUAUACACGAGUUUUAAGUGUAGAAGGUACUUACAUGAGGAUCACCCAUGUAUUAAUGUUUAAUAGUCGC			8.5	6.84
GCGAUUUUGUAAGGAUAUACUCUGUGAUGAAGAGUAGAAGGUACUUACAUGAGGAUCACCCAUGUUUAACGAGAUACUAAUCGU			42.1	21.2
GCGCAGUCAGGAUAUGCCGCUGGCGAUCACCGUGGGCAAAGGCAGAAGGGACAUGAGGAUCACCCAUGUGGCGC	72.1	32.9		
GCGGAGAUACAGAAGGGAUAAGCCCUGGGCUAAUCAGGAUAUGUACGACGCAUCGUACAUGAGGAUCACCCAUGUAGCCGCUUG			483	85.6
GCGGCUAAUGCAGGAUAUCGGCACGUGUAGUGCCGAGAAGGGCACAUGAGGAUCACCCAUGUGAUCAAUCAAUGUUAAUGCCGC	8.86	44.2		
GCGGUACAUGAGGAUCACCCAUGUCAGGAUAUCCGCUGUUUGUCGAUUGGCGGGCGGUGGAGAAGGGACCUCGC	80.4	81.6		
GCGUAACAUGAGGAUCACCCAUGUACCCGAGAAUUCGGGUGUAGAAGGGUGACCGGUCGUUUGGCACAGGAUAUACACGUUGUG			30.1	16.8
GCGUAAUAGGUGUAGCUAGUCGUUCAAGAAGGGUGAAGAACAUGAGGAUCACCCAUGUGGUCUAUACAGGAUAUUGAUAUACGC				66.6
GCGUAGAUAGCAGGAUAUAUGUUUCCUACAUGAGGAUCACCCAUGUAGGUGAUCAGCCGAGAAAAGUAGAAGGGCUAUCUAUGC			17.4	14.5
GCGUAUAUAUUAUUUAUUUAACAGUCAGAAGGUGAGAAGACGACAUGAGGAUCACCCAUGUUAUUCAAGGAUAUGAUAAUGCGC			27.5	13.3
GCGUAUGAAAAUAUGUCUGAGGGCAGAAGGCACAUGAGGAUCACCCAUGUAACGAUCUCUUCAAGUGAGGAUAUGUGCUCAUUG	31.8	113		
GCGUCGAGUGUGAGGAUAUGCUGGUCCUUGGAUCAGCAGAAGGCACAUGAGGAUCACCCAUGUGAAAACGAUGC	22.7	140		
GCGUGAAAUGUAGGAUAUGACACAGGAAACUGGUCAGAAGGACAUGAGGAUCACCCAUGUAAUAAGUUCAAGAAUAACACAUGC	33.1	75.5		
GCGUGACAUGAGGAUCACCCAUGUACUCGAGAAAUCGAGUGUAGAAGGGUGACCGGUCGUUUGGCACAGGAUAUACACGCUGUG			27.3	16.3
GCGUUGAACGAGAAGGCCAAUACAUGAGGAUCACCCAUGUUGUGAUGUUUUGGAGGAUAUCGAUCGUCGUCUCAUGAGCAACGC	7.47	10.2		
GCUACAUAUUUUAAGUUUGAUUAUCUAGAAGGUAGAUACAUGAGGAUCACCCAUGUUUAGAGUUCUAAGGAUAUAGUUUGUAGC			6.12	5.91
GCUACGCCUGACAUGAGGAUCACCCAUGUUAGAUUGUUAUGUCAGGAUAUUGUCUAGAAACUAGACAAGAAGGGAUGUGUAGCU			728	66.5
GCUAGUAUUGCAGGAUAUUGUGUUUAAGGAUGGCAAGAAGGGCAUUACAUGAGGAUCACCCAUGUUUUCCGUAGUCAUACUAGC	7.34	7.28		
GCUAGUCAUGUCAGGAUAUGCAGUUCCUUGGAACUGCAGAAGGGACAUGAGGAUCACCCAUGUGCCUAGCUAGC	41.1	357		
GCUCAGUAAGGAUAUUAAUGACGCUGUUAUUCAGCGUCAGCUGAGAAGGUACAUGAGGAUCACCCAUGUGGUGA	210	117		
GCUCGAUGCGCUGAGAACAUGAGGAUCACCCAUGUAAAUGGUCAGGAUAUUUACGUGCUUUAUGUAGAGAAGGGACCAUCGAGC			110	27.3
GCUCUAUGCUAGAAGGCGUGAAACAUGAGGAUCACCCAUGUCAAAGAAGUGAGGAUAUAGCAUAGAGCAAAAGUGCGAAAGCAC			16.9	7.32
GCUCUAUGCUAGAAGGCGUGAAACAUGAGGAUCACCCAUGUCAAAGACGUGAGGAUAUAGCAUAGAGCAAAAGUGCGAAAGCAC			5.49	5.29
GCUGACGAUGUAGGAUAUCAGUAUAAUAAAUACUGAGAAGGACAUGAGGAUCACCCAUGUCUCCAACGUCAGCAGAGGAAACUC	15.9	16.8		

Sequence	apparent Kd [1] [nM]	apparent Kd [2] [nM]	apparent Kd [3] [nM]	apparent Kd [4] [nM]
GCUGAUGCAGGAUAUAUAUGAAGCGUUCGAAUAGAAUGCGAACAUGAGGAUCACCCAUGUAGAAGGGCAUUGGC	14.6	20.1		
GCUGCAUAGGCAGGAUAUGCAACAAUUCGAAUAAAAUAUAACGAAUUGACAUGAGGAUCACCCAUGUAGAAGGGCCUGUGCAGU	18.6	20		
GCUGCAUAGGCAGGAUAUGCAAUAAUUCGAAUAAAAUUUAACGAAUUAACAUGAGGAUCACCCAUGUAGAAGGGCCUGUGCAGU	5.49	4.69		
GCUGUCGCAUGAGGAUAUGGUCAGCUUUGCUGACCAGAAGGCAUGUCAAUAGACAUGAGGAUCACCCAUGUAGUAAGGGCGGCU			466	48.8
GCUGUCGUAUGAGGAUAUGGUCACCUUUGGUGACCAGAAGGCAUGUCAAUAGACAUGAGGAUCACCCAUGUAGUAAAGACAGCA			391	39.4
GCUGUGGCAUGAGGAUAUGGUCAGGUUUCCUGACCAGAAGGCAUGUCAAUAGACAUGAGGAUCACCCAUGUAGUUAACACAGCA			514	45.9
GCUUUAGUAUCACAUGUAUUACAUGAGGAUCACCCAUGUUACUAGGAUAUGUAUUAGAAUUUACAACAGAAGGAGUAAGAAUGU	7.49	8.93		
GGAAAACAUGAGGAUCACCCAUGUGAGGAUAUCGAUGUCCAAAAAGAGGUGCGGGACUCGAGAAGGCACUUGGA	55.1	54		
GGAAAUCAUGUAGGAUAUGCAUGGCGAAGCUACGCAGAAGGACAUGAGGAUCACCCAUGUUCUAGCUACCGAGUUCGGUGGCAA	21.6	114		
GGAACGCUUGACAUGAGGAUCACCCAUGUUAGAUUGUUAUGUCAGGAUAUAGUCUAGAAACUAGACUAGAAGGGAUAUGUUUCU			428	87.7
GGACGGUUAGUUAGGAUAUGCUCUACCUCGGUAGAGCAGAAGGGACAUGAGGAUCACCCAUGUGAAAACUGUUC	19.4	21.3		
GGACGUCACAUGAACAUGAGGAUCACCCAUGUAACUAGACAUGAGGAUAUGGAACCUAAUUGGUUCCAGAAGGCAUGGACGUCC			194	32.2
GGACGUCACAUGAACAUGAGGAUCACCCAUGUGAAAACACAUGAGGAUAUGGAUCCUAAUUGGAUCCAGAAGGCAUGGACGUCC			476	27.2
GGACGUCACAUUUACAUGAGGAUCACCCAUGUCGAAAGACAUGAGGAUAUGCAUCCUAAUUGGAUGCAGAAGGCAUGGACGUCC			335	245
GGAGAACAUGAGGAUCACCCAUGUGAGAGGGAUGUAGGAUAUGUGAGGAGUAAAGGAGGGACAGAAGGACAGAGAU			45.8	43.8
GGAGACCUCACAGGAUAUGCUGGACUUUGUCCAGCAGAAGGGUGAACAUGAGGAUCACCCAUGUUGGUCUCCAAAAUAUUUAAU			882	108
GGAGAUUACUCAGGAUAUCGCUAGACCGACAUGAGGAUCACCCAUGUGGGUGACGCGGUGGGCUACGAGAAGGGAGAAGUGCCC	11.5	11.7		
GGAGCACAUGAAUACAUGAGGAUCACCCAUGUCAAAAGAUAUGAGGAUAUGGAUCGGAAAACGAUCUAGAAGGCAUAGUGCUCC			28.8	6.98
GGAGCCGACACUGAGGAUAUUCAUAUUAAAACAUGAGGAUCACCCAUGUAGGCCAGAAGGCCUUGGGAGAAGGCAGGCCGGCUCG			377	26.5
GGAGCCGGCACUGAGGAUAUUCAUAUUAAAACAUGAGGAUCACCCAUGUAGGCCAGAAGGCCUUGGGAGAAGGCGGGUCGGCCCG			531	35.3
GGAUAGGACAGAGGAUAUACGUGCUAGAGAAACUAGCAAAAUUUCCUCACAUGAGGAUCACCCAUGUAGAAGGCUGUCCUAUCG	14.5	543		
GGAUAGGACAGAGGAUAUACGUGCUAGAGAUACUAGCAAAAUUUCGUCACAUGAGGAUCACCCAUGUAGAAGGCUGUCCUAUCG	5.02	7.65		
GGAUAGGACAGAGGAUAUACGUGCUAGAGAUACUAGCAACAUUUCCUCACAUGAGGAUCACCCAUGUAGAAGGCUGUCCUAUCG	8.16	190		
GGAUAGGACAUAGGAUAUACGUGCUAGAGAUACUAGCAAAAUUUCCUCACAUGAGGAUCACCCAUGUAGAAGGCUGUCCUAUCG	6.73	24.5		
GGAUCCAACACAGGAUAUGCUGGACUUUGUCCAGCAGAAGGGUGUACAUGAGGAUCACCCAUGUAUUGGAUCCAUAUAUUUAAU			996	80.8
GGAUCGAAUGUCAGGAUAUACCACUGGAUACAGUGGUAGAAGGGACAUGAGGAUCACCCAUGUGUUAUCGAUCC	40.4	114		
GGAUCGAGUGUGAGGAUAUGCUGGUCCUAAGAUCAGCAGAAGGCACAUGAGGAUCACCCAUGUGAAAACGGUCC	26	182		
